The text below walks through data of PMC5771882 (Biochemistry, 2017).

A value given as a limit tells only on which side of the number the result lay.

One experiment has as its target HSP70-1A/B (Homo sapiens, UniProt P0DMV8). As to the kind of experiment: LC–MS quantitative chemical proteomic assay. As to conditions: ATP 1 mM. Type of experiment: binding.
For another experiment, the target named is BRAF (Homo sapiens, UniProt P15056). In words: LC–MS quantitative chemical proteomic assay. Type of experiment: binding. To be noted: ATP 1 mM.
Sequence of BRAF (P15056 whole entry): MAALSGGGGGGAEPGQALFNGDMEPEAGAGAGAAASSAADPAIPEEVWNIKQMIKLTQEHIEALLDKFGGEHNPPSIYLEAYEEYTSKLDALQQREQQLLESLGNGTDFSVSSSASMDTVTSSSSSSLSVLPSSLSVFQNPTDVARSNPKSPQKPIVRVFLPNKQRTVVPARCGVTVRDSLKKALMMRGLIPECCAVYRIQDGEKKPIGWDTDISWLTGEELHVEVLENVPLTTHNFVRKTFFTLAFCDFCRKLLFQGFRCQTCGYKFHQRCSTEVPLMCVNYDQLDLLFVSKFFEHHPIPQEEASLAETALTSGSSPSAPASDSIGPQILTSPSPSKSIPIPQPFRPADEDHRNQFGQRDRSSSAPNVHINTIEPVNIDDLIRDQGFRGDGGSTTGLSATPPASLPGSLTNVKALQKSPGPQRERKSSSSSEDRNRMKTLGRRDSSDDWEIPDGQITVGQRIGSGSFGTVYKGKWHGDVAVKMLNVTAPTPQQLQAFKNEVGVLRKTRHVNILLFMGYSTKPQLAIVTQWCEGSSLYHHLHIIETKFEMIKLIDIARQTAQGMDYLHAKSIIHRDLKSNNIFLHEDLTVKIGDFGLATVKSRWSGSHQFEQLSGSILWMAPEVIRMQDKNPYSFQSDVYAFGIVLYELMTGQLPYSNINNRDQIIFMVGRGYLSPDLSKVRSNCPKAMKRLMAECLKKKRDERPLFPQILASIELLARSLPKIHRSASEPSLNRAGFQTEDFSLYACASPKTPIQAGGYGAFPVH
Experiment [1] concerns the target T1, recombinant DGKα (Rattus norvegicus, UniProt P51556). In words: LC–MS quantitative chemical proteomic assay. The class given is binding.
For experiment [2], the target named is T1, recombinant DGKα. In words: DAG phosphorylation substrate assay. The class given is biochemical. To be noted: DGKα-overexpressed HEK293T soluble proteomes. In short, it runs like this: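 IC50 derived from a dose–response curve of DAG phosphorylation by recombinant DGKα across a range of test compound concentrations. Data are means ± standard error of the mean of two biological replicates, and a 95% confidence interval is given for the IC50.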

T1 sequence (P51556 whole entry): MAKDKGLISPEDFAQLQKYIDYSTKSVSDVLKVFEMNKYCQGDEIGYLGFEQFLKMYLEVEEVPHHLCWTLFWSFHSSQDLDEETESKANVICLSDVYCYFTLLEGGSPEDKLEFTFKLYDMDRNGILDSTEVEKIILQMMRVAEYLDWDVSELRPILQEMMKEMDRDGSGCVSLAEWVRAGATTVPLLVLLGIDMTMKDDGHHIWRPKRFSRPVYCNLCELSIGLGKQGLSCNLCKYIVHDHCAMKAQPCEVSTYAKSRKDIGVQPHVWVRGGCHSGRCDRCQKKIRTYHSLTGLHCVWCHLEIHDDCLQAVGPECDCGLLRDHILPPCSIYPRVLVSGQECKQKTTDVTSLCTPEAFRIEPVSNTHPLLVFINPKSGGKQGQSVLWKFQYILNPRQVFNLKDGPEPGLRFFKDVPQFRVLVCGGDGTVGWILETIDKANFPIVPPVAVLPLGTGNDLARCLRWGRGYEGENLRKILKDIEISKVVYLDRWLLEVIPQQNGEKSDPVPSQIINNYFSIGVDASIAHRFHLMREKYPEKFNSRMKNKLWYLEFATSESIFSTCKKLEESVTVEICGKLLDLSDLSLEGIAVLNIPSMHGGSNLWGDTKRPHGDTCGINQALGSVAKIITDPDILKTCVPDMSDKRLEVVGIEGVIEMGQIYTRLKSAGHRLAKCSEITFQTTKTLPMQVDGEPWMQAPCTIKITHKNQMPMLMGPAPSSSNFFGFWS
Sequence of HSP70-1A/B (P0DMV8 whole entry): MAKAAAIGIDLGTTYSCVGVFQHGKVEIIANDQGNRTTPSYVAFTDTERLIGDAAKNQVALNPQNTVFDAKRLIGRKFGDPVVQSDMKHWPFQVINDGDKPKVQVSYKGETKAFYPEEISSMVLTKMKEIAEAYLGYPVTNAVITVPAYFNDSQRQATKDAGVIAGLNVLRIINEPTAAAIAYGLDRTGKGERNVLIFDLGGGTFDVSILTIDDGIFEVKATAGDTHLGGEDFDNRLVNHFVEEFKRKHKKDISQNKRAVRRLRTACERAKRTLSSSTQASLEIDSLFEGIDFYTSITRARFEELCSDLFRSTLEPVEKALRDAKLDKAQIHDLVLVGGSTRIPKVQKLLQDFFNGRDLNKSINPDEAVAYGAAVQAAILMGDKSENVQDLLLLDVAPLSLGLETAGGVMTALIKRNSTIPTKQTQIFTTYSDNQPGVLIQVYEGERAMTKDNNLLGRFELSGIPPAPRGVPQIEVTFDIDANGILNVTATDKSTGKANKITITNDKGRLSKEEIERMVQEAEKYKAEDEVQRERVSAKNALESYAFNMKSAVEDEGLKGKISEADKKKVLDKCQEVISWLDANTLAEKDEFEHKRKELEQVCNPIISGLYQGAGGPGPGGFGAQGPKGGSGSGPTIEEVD

As to `Nc1ncnc2c1ncn2[C@@H]1O[C@H](COP(=O)(O)OP(=O)(O)OP(=O)(O)O)[C@@H](O)[C@H]1O` [ATP], the “SILAC ratio (SR), HSP70-1A K56/HSP70-1B K56” value on HSP70-1A/B is more than 5. Besides, the “SILAC ratio (SR), BRAF” value on BRAF was more than 5. Also, the “blockade of probe labeling at primary ATP-binding sites (DAGKc/DAGKa)” value at recombinant DGKα [1] (RLM001 10 mM, ATP 1 mM) is listed as “near-complete blockade of probe labeling”. Moreover, at recombinant DGKα [1] (free ATP (1 mM)), the “SILAC ratio (SR), C1-binding site” value is on record as ~ 2.
As to `Cc1nc2sccn2c(=O)c1CCN1CCC(=C(c2ccccc2)c2ccc(F)cc2)CC1` [R59022], the “blockade of recombinant DGKα catalytic activity” value at recombinant DGKα [2] is reported as “blockade of catalytic activity”.
As to `Cc1nc2sccn2c(=O)c1CCN1CCC(=C(c2ccc(F)cc2)c2ccc(F)cc2)CC1` [ritanserin], the “blockade of recombinant DGKα catalytic activity” value at recombinant DGKα [2] is reported as “blockade of catalytic activity”.
